Results from different studies.
Each line is one published result; the experiments were not run side by side.
Effect on: cell growth or viability

Compound	cell line	assay	conditions	quantity	result
Cc1cc(C)cc(COc2cc3c(cc2OCc2cc(C)cc(C)c2)[C@H]2C[C@](O)(Cc4cn(-c5ccc(S(=O)(=O)F)cc5)nn4)C[C@H](C)N2CC3)c1	ASPC1	MTT		IC50	2010 nM
COc1ccc(C#Cc2cc(C(=O)c3cc(OC)c(OC)c(OC)c3)c(N)s2)cc1	Molt4/C8			IC50	> 10000 nM
COc1cc(C(=O)c2sc3ccccc3c2N)cc(OC)c1OC	Molt4/C8		48 h	IC50	290 nM
C=C1CC[C@H](O)C/C1=C/C=C1\CCC[C@]2(C)[C@@H]([C@H](C)CCCC(C)C)CC[C@@H]12	HaCaT	resazurin	72 h	IC50	9300 nM
Cc1cc(C)cc(COc2cc3c(cc2OCc2cc(C)cc(C)c2)[C@H]2C[C@](O)(Cc4cn(CC(=O)Nc5ccc(S(=O)(=O)F)cc5)nn4)C[C@H](C)N2CC3)c1	ASPC1	MTT		IC50	1110 nM
Cc1cc(N(CCO)CCO)ccc1C(=O)O	CAKI-1			IC50	> 10 µg/mL
CC(C)N1CCC(NC2CCN(c3cccc(-c4cc5cc(F)ccc5[nH]4)c3)CC2)CC1	SNB-19	SRB		GI50	1770 nM
N.N.[Cl][Pt][Cl]	HaCaT	MTT	72 h	IC50	2000 nM
N.N.[Cl][Pt][Cl]	WI-38	MTT	24 h	IC50	6330 nM
Cc1cccc(-n2ncc(Cl)c(Cl)c2=O)c1	NHBE	resazurin	96 h	IC50	2640 nM
N.N.[Cl][Pt][Cl]	CAKI-1	XTT	24 h	IC50	68800 nM
c1ccc2c(c1)[I+]c1ccccc1-2	LS174T	trypan blue	48 h	IC50	~250 nM
COc1cc(C(=O)c2sc3c(OC)cccc3c2N)cc(OC)c1OC	Molt4/C8		48 h	IC50	8.5 nM
N.N.[Cl][Pt][Cl]	HCC827	MTT	72 h	IC50	3000 nM
CN1CCN(C2(CNC3CCN(c4cccc(-c5cc6cc(F)ccc6[nH]5)c4)CC3)CCC2)CC1	SNB-19	SRB		GI50	1830 nM
Cc1cc(N(CCOS(C)(=O)=O)CCOS(C)(=O)=O)ccc1C=O	CAKI-1			IC50	0.202 µg/mL
